Assay outcomes from PubChem.
The list is not random: actives were taken first. Their share in the collection is about 3.5%.
FXIa inh 1536 = factor XIa (human) inhibition; P03951; purified FXIa, Boc-Glu-Ala-Arg-AMC fluorogenic substrate; inhibition, % at 5 µM; actives 0.14% (n = 220,000);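 active means inhibition of at least 40%; inactive means inhibition below 40%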;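 further: fluorescence of freed AMC excited at 355 nm; 0% = enzyme without compound and 100% = no enzyme blank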
Thrombin inh = thrombin (human) inhibition. inhibition, % at 5 µM. P00734. alpha-thrombin, Boc-VPR-AMC fluorogenic substrate cleavage. AID 1046. actives 0.26% (n = 220,000);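 active means inhibition at or above 40%; inactive means inhibition below 40%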;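 further: 0% = enzyme with no compound and 100% = wells without enzyme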
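System – human alpha-thrombin · Medium – pH 7.5 Tris (50 mM) with NaCl 150 mM, Tween 20 0.05% · Compound – single-point dosing at 5 µM, 0.2% DMSO · Incubation – enzyme reaction carried out at room temperature · Technique – fluorescence of released AMC, ex 355 nm, em 460 nm · Read-out basis – % inhibition of thrombin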
AHR act = activates the human aryl hydrocarbon receptor | P35869 | AID 2796 | actives 2.5% (n = 320,000) | activation, % at 5 µM | AHR-responsive luciferase reporter cells, luminescence; in the data active means activation above about 47%;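 further: 0% = vehicle wells and 100% = reference agonist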
Target sequence (P35869 whole entry, looked up): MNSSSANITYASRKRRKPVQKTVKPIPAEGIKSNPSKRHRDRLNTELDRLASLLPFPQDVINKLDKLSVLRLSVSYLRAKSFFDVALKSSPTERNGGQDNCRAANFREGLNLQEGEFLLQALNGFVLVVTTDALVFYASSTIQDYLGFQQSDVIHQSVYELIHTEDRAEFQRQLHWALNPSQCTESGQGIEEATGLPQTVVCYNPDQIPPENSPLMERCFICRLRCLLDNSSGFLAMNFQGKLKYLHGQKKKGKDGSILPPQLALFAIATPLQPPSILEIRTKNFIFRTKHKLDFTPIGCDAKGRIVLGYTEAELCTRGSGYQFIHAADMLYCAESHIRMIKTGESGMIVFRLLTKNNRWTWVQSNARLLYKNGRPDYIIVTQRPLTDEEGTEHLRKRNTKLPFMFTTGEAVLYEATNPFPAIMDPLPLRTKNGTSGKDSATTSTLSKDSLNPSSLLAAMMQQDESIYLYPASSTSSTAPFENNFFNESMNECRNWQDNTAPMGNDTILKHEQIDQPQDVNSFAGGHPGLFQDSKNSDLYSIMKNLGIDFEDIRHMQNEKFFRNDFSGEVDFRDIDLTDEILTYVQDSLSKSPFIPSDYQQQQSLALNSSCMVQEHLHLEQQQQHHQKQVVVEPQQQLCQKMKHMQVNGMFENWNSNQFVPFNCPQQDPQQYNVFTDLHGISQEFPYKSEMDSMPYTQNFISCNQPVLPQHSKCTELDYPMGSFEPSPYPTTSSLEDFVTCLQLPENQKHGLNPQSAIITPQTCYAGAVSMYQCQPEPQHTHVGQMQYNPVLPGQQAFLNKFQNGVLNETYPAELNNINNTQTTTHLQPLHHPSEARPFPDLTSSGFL
STAT3 act = increases IL-6 driven STAT3 reporter signal; U3A cells, IL-6 STAT3-luciferase reporter, luminescence; 100% = signal with IL-6 EC80 alone; activation (% of control), % at 5.6 µM; actives 0.91% (n = 190,000);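 active means activation above the screen-wide mean of compound activation plus 3 SD, cut at about 130% in these data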;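 further: 0% = background luminescence of wells with medium and substrate only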
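system = STAT3-luciferase reporter U3A cells | reagent = IL-6 stimulus at 33 ng/mL final | timing = 1 h compound pre-exposure, 6 h IL-6 stimulation, 37 °C | measured by = luminescence | evaluation = % activation versus median of IL-6-stimulated wells | control set = IL-6-only wells as 100% reference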
FXIIa inh = blocks human coagulation factor XIIa protease activity; purified FXIIa, Boc-QGR-AMC fluorogenic substrate, 2 h; inhibition, % at 5 µM; actives 0.3% (n = 220,000); in the data active means inhibition above about 40%;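 further: 0% = enzyme with no compound and 100% = blank without enzyme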
hK5 inh = inhibitors of human kallikrein 5 | recombinant hK5, fluorogenic AMC substrate cleavage | AID 873 | actives 0.59% (n = 210,000) | inhibition, % at 5 µM;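 active means inhibition of 40% or more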;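 further: 0% = enzyme controls without compound and 100% = no-enzyme blanks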
Active calls of the source: *; x = no result shown.

SMILES | FXIa inh 1536 | Thrombin inh | AHR act | STAT3 act | FXIIa inh | hK5 inh
CCN(C(=O)c1ccco1)C1C2CC3CC(C2)CC1C3 (stereo unspecified) | x | x | -1 | x | x | x
O=C(NC1CC1)c1sc2cc(Cl)ccc2c1Cl | x | x | -5 | x | x | x
CC1CCCC1/C(=N/O)c1ccccc1 (stereo unspecified) | x | x | -2 | x | x | x
Cc1cccc(C)c1Nc1nnc(SCc2nc3ccccc3c(=O)[nH]2)s1 | 10 | -2 | 69* | 107 | 9 | 6
CCCOc1ccc(N2C(=O)CC(N3CCN(CCN=CC4C(=O)CC(C)(C)CC4=O)CC3)C2=O)cc1 (stereo unspecified) | -4 | -13 | -1 | 98 | 7 | -5
O=C(CSc1ccsc1[N+](=O)[O-])NCCc1ccccc1 | -1 | -7 | 48* | 136* | -11 | -15
O=C1/C(=C\c2cc([N+](=O)[O-])ccc2O)SC(=S)N1Cc1ccc(Cl)cc1 | x | x | 2 | x | x | x
Nc1nc(SCn2nnc3ccccc3c2=O)n[nH]1 | 31 | 16 | -1 | 101 | 40* | 19
Cc1ccc(-c2[nH]ncc2/C=N/n2c(COc3ccccc3C)nc3ccccc3c2=O)cc1 | 2 | -1 | 25 | 92 | 11 | -2
COc1ccc(C)cc1NC(=O)Nc1cnccn1 | -5 | -1 | 57* | 87 | 2 | -7
CC(C)(CO)NC(=S)NCc1ccco1 | 1 | -3 | -1 | x | 7 | 100*
O=C(CN(Cc1ccco1)C(=O)Cn1nnc(-c2cccs2)n1)NCC1CCCO1 (stereo unspecified) | -3 | -3 | 1 | 96 | 14 | 2
COc1ccc(OCC(=O)NNc2nc3ccccc3s2)cc1 | -1 | -4 | 17 | x | 0 | -15
CC(=O)NNC(=O)c1cc2c3ccccc3n(C)c2s1 | 2 | -1 | 75* | 114 | 12 | x
Cc1ccc(C2=N/C(=C/N3CCOCC3)C(=O)O2)cc1 | 9 | -4 | 57* | 106 | 4 | 22
O=C(CSc1nc2ccccc2c(=O)[nH]1)Nc1ccc(Br)cc1 | x | x | 15 | x | x | x
CC(=O)Nc1ccc(S(=O)(=O)N(C)c2ccc(OCCOc3ccccc3F)cc2)cc1 | x | x | -2 | x | x | x
O=[N+]([O-])c1ccccc1CSc1nc2ccccc2o1 | 2 | -3 | 48* | 115 | 7 | -13
CCn1c(C(=O)O)c(CC(=O)Nc2ccc(Br)cc2C)c2ccccc21 | x | x | 4 | x | x | x
Cc1ccc(C)c(NC(=S)Nc2cccnc2)c1 | -3 | -4 | 23 | 100 | 8 | -2
C=CCN(Cc1ccc(OC)c(OC)c1)C(=O)c1cc2cc(F)ccc2[nH]1 | x | x | 47* | x | x | x
CCCn1c(N)c(Sc2ccccc2[N+](=O)[O-])c(=O)n(CCC)c1=O | x | x | 0 | x | x | x
Cc1ccc(S(=O)(=O)NC(=O)N2CCC(C)CC2)cc1 | 4 | 50* | x | 100 | 22 | 39
CC(C)NC(=S)N/N=C/c1c[nH]c2ccccc12 | -6 | -4 | 129* | 126 | 2 | -17
Nc1nnc(SCC(=O)Nc2ccccc2)s1 | 9 | -2 | -1 | x | 3 | -3
SMILES | FXIa inh 1536 | Thrombin inh | AHR act | STAT3 act | FXIIa inh | hK5 inh
COc1ccc(-c2cc(=O)c3cc(OC)ccc3[nH]2)cc1 | 4 | 1 | 44 | 66 | 11 | -5
Cc1csc(SCC(=O)Nc2cc([N+](=O)[O-])ccc2F)n1 | x | x | 1 | x | x | x
COc1cccc(Nc2nc(-c3sc(NC(=O)CC(C)C)nc3C)cs2)c1 | 0 | 2 | 51* | 90 | 2 | -12
COc1ccc2[nH]c3c(=O)n(N)c(C)nc3c2c1 | -5 | -9 | 41 | 91 | -3 | -13
N/C(=N\c1nc2ccccc2o1)NC(=O)c1ccc(Cl)cc1 | 2 | -12 | 68* | 88 | 2 | -7
COc1cccc(-c2nn(C)c3sc(C(=O)N4CCOCC4)cc23)c1 | -11 | -10 | 58* | 98 | -2 | -28
CCCC(=O)Nc1ccc(Cl)c(NC(=O)c2cccc(OC)c2)c1 | 1 | 4 | 10 | 96 | 5 | -4
CC(=O)C1=C(C)NC(SCC(=O)c2ccc(Cl)cc2Cl)=C(C#N)C1c1ccco1 (stereo unspecified) | 7 | -3 | 107* | 93 | 12 | 15
CCOC(=O)C1CCCN(C(=O)c2cc3nc(-c4cccc(OC)c4)cc(C(F)(F)F)n3n2)C1 (stereo unspecified) | 23 | 19 | -3 | 112 | 26 | 54*
CCOC(=O)C1CCCN(C(=O)c2cc3ncc(Br)cn3n2)C1 (stereo unspecified) | 13 | 17 | 0 | 105 | 28 | 48*
O=C(/C=C/c1c[nH]c2ccccc12)c1cccc2ccccc12 | -2 | -6 | 68* | 120 | -2 | -6
COc1ccc(NS(=O)(=O)c2ccc(N3CCOCC3)c(N)c2)cc1 | x | x | -6 | x | x | x
COc1cc(/C=C(/C(=O)c2cccs2)c2nc3ccccc3[nH]2)cc(OC)c1O | 11 | 14 | 114* | 130 | 21 | 15
COC(=O)c1ccccc1NC(=O)CN(C)S(=O)(=O)c1ccc(OC)c(C)c1 | -4 | 2 | 2 | 103 | 4 | 119*
CSc1cc(C)n(-c2ccccc2)c(=S)c1C(C)=O | 2 | 20 | -2 | 102 | 18 | 46*
C=CCOc1ccc(CNc2ccc(NC(=O)CC(C)C)cc2)cc1OC | -1 | -4 | 1 | 104 | 8 | -10
CCOc1ccccc1CN1CCC(n2nccc2NC(=O)C2CCCC2)CC1 | x | x | -3 | x | x | x
CCCC(=O)Nc1nc2c(OC)ccc(OC)c2s1 | 4 | 0 | 68* | 91 | 12 | 5
COc1ccc(CCNC(=O)Cn2nnc(-c3ccc(N4CCOCC4)cc3)n2)cc1OC | -9 | 2 | 1 | 99 | -6 | 126*
Cc1ccccc1C(=O)N/N=C/c1cccc2ccccc12 | x | x | 23 | x | x | x
COc1ccc(C2Nc3ccccc3C(=O)N2Cc2ccco2)cc1CN1C(=O)c2ccccc2C1=O (stereo unspecified) | -5 | -3 | 1 | 99 | -4 | -21
Cc1ccccc1C(=O)NNC(=O)c1ccoc1C | 2 | 16 | -1 | 101 | 0 | 63*
COc1ccc(NC(=S)Nc2ccccn2)c(OC)c1 | -2 | 0 | 33 | 114 | 5 | -7
COC(=O)C1=C(CS(=O)(=O)c2cc(OC)ccc2OC)NC(=O)NC1c1ccc(O)c(OC)c1 (stereo unspecified) | x | x | 2 | x | x | x
Nn1c(SCC(=O)Nc2cccnc2Cl)nnc1-c1ccccc1 | x | x | 7 | x | x | x
O=C(Nc1c(C(=O)c2ccccc2)oc2ccccc12)c1cc(-c2ccccc2O)n[nH]1 | 2 | 2 | 68* | 95 | 10 | 2
N#Cc1c(NC(=O)c2cnccn2)sc2c1CCCC2 | 4 | 0 | 69* | 103 | 9 | -7
Cc1cccc(OCC(=O)NNC(=O)c2ccc3nc[nH]c3c2)c1 | x | x | 1 | x | x | x
Fc1cccc(Cl)c1/C=C/c1cnc2ccccc2n1 | x | x | 66* | x | x | x
